CaV13 FRET inh = Primary screen for inhibitors of IQ motif and Ca2+-dependent inactivation inhibitor domain binding in CACNA1D, Förster resonance energy transfer in living cells, …; HEK cells, CFP/YFP FRET ICDI-IQ, plate reader, 10 min; percent FRET-ratio fall versus neutral wells; inhibition, % at 12.3 µM; 340,000 compounds, 0.098% hits; AID 743397;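 active = mean replicate inhibition of at least 30% and at least 1% of replicates passing that level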
ADAM10 inh = inhibitors of human ADAM10 | 370,000 compounds, 0.62% hits | inhibition, % at 7 µM | recombinant ADAM10, EDANS/DABCYL FRET peptide cleavage, 3 h | O14672;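 active = inhibition above a per-campaign cutoff equal to the mean of compounds falling between control-based bounds plus 3 SD, cut at about 20% in these data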
Arrestin-AP2 inh = blocks beta-arrestin peptide binding to AP2 adaptin. FITC-arrestin peptide / GST-AP2 beads, flow cytometry; AP2 beta2 appendage carries R879A mutation. inhibition, % at 10 µM. 340,000 compounds, 0.31% hits. AID 504490;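 active = inhibition above a set limit, near 3 SD of compounds lacking own fluorescence, cut at about 54% in these data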
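Material – GST-tagged AP2 beta2-adaptin appendage (R879A) on 4 µm glutathione beads · Probe or stimulus – fluorescein-tagged arrestin peptide at 50 nM final · Timing – 12 min plus 1 h, RT · Detection – bead flow cytometry, FITC channel · Read-out basis – inhibition as reduced fluorescein signal on beads, percent · Medium – PBS plus Tween 20 (0.05%) and BSA (0.1%)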
NRP1-CendR mod = NRP-1/CendR interaction modulation; O14786; FAM-RPARPAR peptide binding to NRP-1, fluorescence polarization; inhibition, % at 25 µM; 360,000 compounds, 0.85% hits; AID 602438;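 active = inhibition or corrected inhibition above about 18%, plus a signal ratio from 0.5 to 1.5, limit read from the data, passing the limit was not always enough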
ADAM17 inh = inhibitors of human ADAM17; P78536; recombinant ADAM17, EDANS/DABCYL FRET peptide cleavage; inhibition, % at 6.95 µM; 370,000 compounds, 0.83% hits; AID 720648;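 active = inhibition above the mean of compounds lying between control limits plus 3 SD, set per campaign, cut at about 8.5% in these data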
FAS TE block = blocks the thioesterase domain of human fatty acid synthase. P49327. 360,000 compounds, 0.67% hits. inhibition, % at 15 µM. AID 602261. recombinant FAS-TE, OMFH fluorogenic substrate, fluorescence endpoint;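 active = compounds whose normalised, plate-corrected inhibition of enzyme fluorescence in the single-dose primary screen is 50% or more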
FAS-TE inh conf = confirmation of human fatty acid synthase thioesterase inhibitors; shares compounds with FAS TE block; recombinant FAS-TE, OMFH fluorogenic substrate, fluorescence; AID 624325; inhibition, % at 15 µM; 2,300 compounds, 45% hits;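 active = compounds inhibiting the enzyme by at least 50% at 15 µM in any one of the replicates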
A number is an active result; - = inactive; . = not tested or not shown; ! = not confirmed by another sample. Most compounds without a hit are left out; they make up all but 2.9% or so of the library.

SMILES | CaV13 FRET inh | ADAM10 inh | Arrestin-AP2 inh | NRP1-CendR mod | ADAM17 inh | FAS TE block | FAS-TE inh conf
O=C(CN(C(=O)c1ccc(Cl)cc1)C1CCCCC1)Nc1ccc(Cl)c([N+](=O)[O-])c1 | - | - | - | - | - | 76 | -
CCCCCC(=O)OCc1ccc(C2=CC(=O)CC(C)(C)C2=O)cc1 | - | - | . | - | - | 64 | 56
CCOC(=O)CN1C(=O)[C@]2(OCCC=C[C@H]2C)c2c(Br)cccc21 | - | - | . | . | - | . | .
Cc1ccc(S(=O)(=O)N2CCN(C(=O)c3cc4c(C)nn(-c5ccccc5)c4s3)CC2)cc1 | - | - | - | - | - | 62 | -
C/C(=N/NC(=O)Nc1ccccc1)c1ccc(C)cc1 | - | - | - | - | - | - | .
COc1ccc(-c2csc3ncnc(N4CCN(S(=O)(=O)c5cccc(Br)c5)CC4)c23)cc1 | - | - | - | - | - | - | .
O=[N+]([O-])c1ccccc1S(=O)(=O)N1CCC(c2cn3ccccc3n2)CC1 | . | - | . | . | - | . | .
c1ccc(Cn2c(SCC3CCCCC3)nnc2-c2cccnc2)cc1 | . | - | . | . | - | . | .
Cc1ccc(NC(=O)CCNC(=O)c2ccc([N+](=O)[O-])cc2)cc1C | - | - | - | - | - | 64 | 69
O=C(NCCN1C(=O)S/C(=C\c2ccc(Cl)c([N+](=O)[O-])c2)C1=O)C1=COCCO1 | - | - | - | - | - | 52 | -
CC(C)NC(=O)N(C)C[C@H]1OCCCC[C@@H](C)Oc2ccc(NC(=O)C3CCCCC3)cc2C(=O)N([C@H](C)CO)C[C@@H]1C | - | - | . | - | - | - | .
CCOc1ccc(-c2ccc(NS(=O)(=O)c3cc([N+](=O)[O-])c(C)c([N+](=O)[O-])c3)cc2)nn1 | - | - | - | - | - | 83.5 | 83.4
CCN(CC)C(=O)c1ccc(Cc2cn(C)c3ccccc23)nc1 | - | - | . | - | - | - | .
CCOC(=O)C1CCCN(c2nc3c(C)cccn3c(=O)c2/C=C(\C#N)C(=O)NCc2ccco2)C1 (stereo not given) | - | - | - | - | - | 52 | 54
CC(C)(C)c1ccc(CSc2ccc(S(=O)(=O)N3CCOCC3)cn2)cc1 | - | - | - | - | - | 82 | 74
O=C(N/N=C/c1coc2ccc(Cl)cc2c1=O)c1ccc(O)cc1 | - | - | - | - | - | 65 | 37
Cc1ccc(Cl)cc1N1CCN(C2CCCCC2NS(=O)(=O)c2ccccc2)CC1 (stereo not given) | . | . | - | - | . | - | .
O=C(COC(=O)c1cccc([N+](=O)[O-])c1)NC1CCCC1 | - | - | - | - | - | 61 | 68
COC(=O)[C@]12C[C@H](CC(=O)NCc3cccc(C(F)(F)F)c3)C(=O)N(CCC3=CCCCC3)C1=C[C@H](C1CCCC1)O[C@@H]2C | . | - | . | . | - | . | .
O=C(c1ccc(Cl)cc1)[C@@H]1[C@@H]2C(=O)N(c3ccc(Cl)cc3)C(=O)[C@@H]2C2c3ccccc3C=NN21 (stereo not given in full) | - | - | - | - | - | 69 | -
CCCCOc1ccc(-c2c(C#N)c(N)nc(SCC(N)=O)c2C#N)cc1 | . | - | - | - | - | 76 | 92
COc1cc(C(=O)Nc2ccccc2C2COC(=O)C2=N)cc(OC)c1OC (stereo not given) | - | - | - | - | - | - | .
O=C(COc1ncnc2ccccc12)Nc1ccc(Cl)c([N+](=O)[O-])c1 | - | - | - | - | - | 68 | 66
CN(C)c1cc(Nc2ccc(O)cc2)c([N+](=O)[O-])c2nonc12 | - | - | - | - | - | - | .
Cc1cc(Cl)ccc1C(O)c1ncc(-c2ccc(F)cc2)[nH]1 (stereo not given) | . | . | . | - | . | - | .
CC(OC(=O)c1cccc([N+](=O)[O-])c1)C(=O)N1CCc2ccccc21 (stereo not given) | - | - | - | - | - | 77 | 59
